Test results taken from ChEMBL document CHEMBL1146795, “Synthesis and antiangiogenic activity of exo-olefinated deoxoartemisinin derivatives” (Bioorg Med Chem Lett, 2004).
Converted amounts (≈) assume the structure as drawn.

Columns and labels:
HUVEC [1] = assay: Antiangiogenic activity to suppress the growth factor induced tube formation byHUVEC on Matrigel was assessed at the concentration of 10 ug/mL; format: functional; details: Homo sapiens
HUVEC [2] = assay: Antiangiogenic activity against HUVEC cells in HUVEC(Human Umbilical Vein Endothelial Cells) proliferation assay usingMTT colorimetric method; format: functional, cell-based
In short: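 HUVEC growth measured by MTT colorimetric read-out. IC50 taken from a nonlinear regression fit with r2 > 0.9.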

[3] = Antiangiogenic activity against chorioallantoic membrane (CAM) assay at 10 ug/egg; format: functional, tissue-based

SMILES	inhibition at 10 µg/mL (HUVEC [1])	IC50 (HUVEC [2])	inhibition [3]
C[C@@H]1CC[C@H]2[C@@H](C)/C(=C\Br)O[C@@H]3O[C@]4(C)CC[C@@H]1[C@]32OO4	25%	4.8 µg/mL (≈ 13.4 µM)	80%
CCC/C(Br)=C1/O[C@@H]2OC3(C)CC[C@H]4[C@H](C)CC[C@@H]([C@H]1C)[C@@]24OO3 (single isomer, unassigned)	10%	1.9 µg/mL (≈ 4.73 µM)	8%
C[C@@H]1CC[C@H]2[C@@H](C)/C(=C\c3ccccc3)O[C@@H]3OC4(C)CC[C@@H]1[C@]32OO4 (single isomer, unassigned)	10%	1.9 µg/mL (≈ 5.33 µM)	10%
CC(C)=C1O[C@@H]2OC3(C)CC[C@H]4[C@H](C)CC[C@@H]([C@H]1C)[C@@]24OO3 (single isomer, unassigned)	13%	2.3 µg/mL (≈ 7.46 µM)	29%
C[C@@H]1CC[C@H]2[C@@H](C)C(=Cc3ccccc3)O[C@@H]3OC4(C)CC[C@@H]1[C@]32OO4 (single isomer, unassigned)	10%	2.3 µg/mL (≈ 6.45 µM)	5%
C/C(Br)=C1/O[C@@H]2OC3(C)CC[C@H]4[C@H](C)CC[C@@H]([C@H]1C)[C@@]24OO3 (single isomer, unassigned)	32%	25.4 µg/mL (≈ 68 µM)	43%
C/C(Br)=C1\O[C@@H]2OC3(C)CC[C@H]4[C@H](C)CC[C@@H]([C@H]1C)[C@@]24OO3 (single isomer, unassigned)	65%	4.5 µg/mL (≈ 12.1 µM)	50%
CCC/C(Br)=C1\O[C@@H]2OC3(C)CC[C@H]4[C@H](C)CC[C@@H]([C@H]1C)[C@@]24OO3 (single isomer, unassigned)	39%	1.5 µg/mL (≈ 3.74 µM)	57%
